Assay results as given in ChEMBL document CHEMBL1152579, “Substrate specificity effects of lipoxygenase products and inhibitors on soybean lipoxygenase-1” (Bioorg Med Chem, 2009).
pKi: −log10 of the molar value. Counter-ions that a name gives are not always drawn.

Key:
[1] = target: T1, Seed linoleate 13S-lipoxygenase-1 (Glycine max) (UniProt P08170); experiment: Inhibition of soybean LO1 assessed as increase in non-endogenous arachidonic acid/linoleic acid maximal ratio by substrate specificity assay
T1 sequence (whole entry): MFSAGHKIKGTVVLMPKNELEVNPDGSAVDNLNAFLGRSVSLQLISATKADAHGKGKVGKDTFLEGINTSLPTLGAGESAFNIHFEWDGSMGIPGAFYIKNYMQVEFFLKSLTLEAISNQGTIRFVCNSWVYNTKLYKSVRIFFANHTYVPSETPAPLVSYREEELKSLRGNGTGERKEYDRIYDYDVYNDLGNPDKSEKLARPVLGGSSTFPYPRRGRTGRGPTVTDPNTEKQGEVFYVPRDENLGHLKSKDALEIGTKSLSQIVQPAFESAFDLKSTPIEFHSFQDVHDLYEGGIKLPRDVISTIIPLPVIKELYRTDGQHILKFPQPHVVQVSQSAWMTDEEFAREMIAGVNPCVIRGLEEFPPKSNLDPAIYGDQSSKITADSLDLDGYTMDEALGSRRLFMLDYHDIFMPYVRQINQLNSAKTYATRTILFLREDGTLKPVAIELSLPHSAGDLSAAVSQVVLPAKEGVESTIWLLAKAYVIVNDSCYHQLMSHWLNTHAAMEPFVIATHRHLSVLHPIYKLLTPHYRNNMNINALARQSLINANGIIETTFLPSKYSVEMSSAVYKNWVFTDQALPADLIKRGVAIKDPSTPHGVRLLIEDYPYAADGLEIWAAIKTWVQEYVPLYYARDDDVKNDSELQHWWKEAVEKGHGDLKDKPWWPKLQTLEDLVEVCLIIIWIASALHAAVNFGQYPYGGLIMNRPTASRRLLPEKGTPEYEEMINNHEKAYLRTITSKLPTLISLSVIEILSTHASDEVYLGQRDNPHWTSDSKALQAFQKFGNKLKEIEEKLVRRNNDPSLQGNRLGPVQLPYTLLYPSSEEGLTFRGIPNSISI
Method in brief: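 Inhibitor titrated into competitive substrate-capture reactions: sLO-1 with 1:1 AA:LA at 1 μM total substrate, 100 mM borate pH 9.2, 22 °C. Product ratio was measured by HPLC at each concentration. The change in (kcat/KM)AA/(kcat/KM)LA ratio was plotted against inhibitor concentration and fit to a saturation curve, giving the maximal ratio at saturation.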

[2] = target: T1, Seed linoleate 13S-lipoxygenase-1 (Glycine max); experiment: Mixed-type inhibition of soybean LO1 assessed as increase in arachidonic acid/linoleic acid ratio at 65 uM by substrate specificity assay
[3] = target: T1, Seed linoleate 13S-lipoxygenase-1 (Glycine max); experiment: Mixed-type inhibition of soybean LO1 assessed as increase in arachidonic acid/linoleic acid ratio at 30 uM by substrate specificity assay
[4] = target: T1, Seed linoleate 13S-lipoxygenase-1 (Glycine max); experiment: Mixed-type inhibition of soybean LO1 assessed as increase in arachidonic acid/linoleic acid ratio at 13 uM by substrate specificity assay
[5] = target: T2, Seed linoleate 13S-lipoxygenase-1 (Glycine max, UniProt P08170); experiment: Binding affinity to allosteric site of soybean LO1
T2 sequence (P08170 whole entry): T1 sequence (whole entry)

[6] = target: T1, Seed linoleate 13S-lipoxygenase-1 (Glycine max); experiment: Allosteric inhibition of soybean LO1 assessed as increase in arachidonic acid/linoleic acid ratio at 5 uM by substrate specificity assay
[7] = target: T1, Seed linoleate 13S-lipoxygenase-1 (Glycine max); experiment: Allosteric inhibition of soybean LO1 assessed as increase in arachidonic acid/linoleic acid ratio at 1 uM by substrate specificity assay
[8] = target: T1, Seed linoleate 13S-lipoxygenase-1 (Glycine max); experiment: Allosteric inhibition of soybean LO1 assessed as increase in arachidonic acid/linoleic acid ratio at 1 uM by substrate specificity assay
[9] = target: T1, Seed linoleate 13S-lipoxygenase-1 (Glycine max); experiment: Competitive inhibition of soybean LO1 assessed as increase in arachidonic acid/linoleic acid ratio at 5 uM by substrate specificity assay
[10] = target: T1, Seed linoleate 13S-lipoxygenase-1 (Glycine max); experiment: Allosteric inhibition of soybean LO1 assessed as increase in arachidonic acid/linoleic acid ratio at 0.5 uM by substrate specificity assay
[11] = target: T1, Seed linoleate 13S-lipoxygenase-1 (Glycine max); experiment: Allosteric inhibition of soybean LO1 assessed as increase in arachidonic acid/linoleic acid ratio at 10 uM by substrate specificity assay
[12] = target: T2, Seed linoleate 13S-lipoxygenase-1; experiment: Binding affinity to soybean LO1

Structure (SMILES): CCCCCC/C=C\CCCCCCCCOS(=O)(=O)O
- Ratio [1]: 7.4
- Ratio [2]: 4
- Ratio [3]: 3
- Ratio [4]: 2.3
- pKi [5]: 3.85

Structure (SMILES): CCCCCCCC/C=C\CCCCCCCCOS(=O)(=O)O [OLEYL SULFATE]
- Ratio [6]: 4.8
- Ratio [7]: 3.2
- Ratio [1]: 5.4
- Ratio [8]: 3.2
- Ratio [9]: 4.7
- Ratio [10]: 2.5
- Ratio [11]: 4.8
- pKi [12]: 6.15
